Measured values from ChEMBL document CHEMBL4715736, “Identification of anticancer agents based on the thieno[2,3-b]pyridine and 1H-pyrazole molecular scaffolds” (2016).

Assays:
Type in all cases: functional
RPMI-8226 = assay: Growth inhibition of human RPMI-8226 cells assessed as cell growth at 0.01 uM incubated for 48 hrs by sulforhodamine B assay relative to control; conditions: read-out: Activity
A549 = assay: Growth inhibition of human A549/ATCC cells assessed as cell growth at 0.01 uM incubated for 48 hrs by sulforhodamine B assay relative to control; conditions: read-out: Activity
How it was run: (§1)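 NCI Developmental Therapeutics Program NCI60 panel. Compounds that were active in the 10 µM one-dose screen went on to dose–response testing. Growth at each concentration is expressed relative to untreated control (100%). GI50 (concentration giving 50% of maximal inhibition of proliferation) and TGI (concentration giving total growth inhibition) were derived from the curves.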

SF-268 = assay: Growth inhibition of human SF-268 cells assessed as cell growth at 0.01 uM incubated for 48 hrs by sulforhodamine B assay relative to control; conditions: read-out: Activity
Malme-3M = assay: Growth inhibition of human Malme-3M cells assessed as cell growth at 0.01 uM incubated for 48 hrs by sulforhodamine B assay relative to control; conditions: read-out: Activity
M14 = assay: Growth inhibition of human M14 cells assessed as cell growth at 0.01 uM incubated for 48 hrs by sulforhodamine B assay relative to control; conditions: read-out: Activity
IGROV-1 = assay: Growth inhibition of human IGROV-1 cells assessed as cell growth at 0.01 uM incubated for 48 hrs by sulforhodamine B assay relative to control; conditions: read-out: Activity
SK-OV-3 = assay: Growth inhibition of human SK-OV-3 cells assessed as cell growth at 0.01 uM incubated for 48 hrs by sulforhodamine B assay relative to control; conditions: read-out: Activity
MDA-MB-468 = assay: Growth inhibition of human MDA-MB-468 cells assessed as cell growth at 0.01 uM incubated for 48 hrs by sulforhodamine B assay relative to control; conditions: read-out: Activity
HCT-15 [1] = assay: Growth inhibition of human HCT-15 cells assessed as cell growth at 0.1 uM incubated for 48 hrs by sulforhodamine B assay relative to control; conditions: read-out: Activity
HT-29 = assay: Growth inhibition of human HT-29 cells assessed as cell growth at 0.1 uM incubated for 48 hrs by sulforhodamine B assay relative to control; conditions: read-out: Activity
MDA-MB-435 = assay: Growth inhibition of human MDA-MB-435 cells assessed as cell growth at 0.1 uM incubated for 48 hrs by sulforhodamine B assay relative to control; conditions: read-out: Activity
UACC-257 [2] = assay: Growth inhibition of human UACC-257 cells assessed as cell growth at 0.1 uM incubated for 48 hrs by sulforhodamine B assay relative to control; conditions: read-out: Activity
OVCAR-4 = assay: Growth inhibition of human OVCAR-4 cells assessed as cell growth at 0.1 uM incubated for 48 hrs by sulforhodamine B assay relative to control; conditions: read-out: Activity
NCI-H522 = assay: Growth inhibition of human NCI-H522 cells assessed as cell growth at 1 uM incubated for 48 hrs by sulforhodamine B assay relative to control; conditions: read-out: Activity
COLO 205 = assay: Growth inhibition of human COLO 205 cells assessed as cell growth at 1 uM incubated for 48 hrs by sulforhodamine B assay relative to control; conditions: read-out: Activity; how it was run: as §1
HCT-15 [3] = assay: Growth inhibition of human HCT-15 cells assessed as cell growth at 1 uM incubated for 48 hrs by sulforhodamine B assay relative to control; conditions: read-out: Activity
KM12 = assay: Growth inhibition of human KM12 cells assessed as cell growth at 1 uM incubated for 48 hrs by sulforhodamine B assay relative to control; conditions: read-out: Activity
SW-620 = assay: Growth inhibition of human SW-620 cells assessed as cell growth at 1 uM incubated for 48 hrs by sulforhodamine B assay relative to control; conditions: read-out: Activity
Hs-578T [4] = assay: Growth inhibition of human Hs-578T cells assessed as cell growth at 1 uM incubated for 48 hrs by sulforhodamine B assay relative to control; conditions: read-out: Activity
NCI-H23 = assay: Growth inhibition of human NCI-H23 cells assessed as cell growth at 100 uM incubated for 48 hrs by sulforhodamine B assay relative to control; conditions: read-out: Activity
SNB-75 = assay: Growth inhibition of human SNB-75 cells assessed as cell growth at 100 uM incubated for 48 hrs by sulforhodamine B assay relative to control; conditions: read-out: Activity
U-251 [5] = assay: Growth inhibition of human U-251 cells assessed as cell growth at 100 uM incubated for 48 hrs by sulforhodamine B assay relative to control; conditions: read-out: Activity
UACC-257 [6] = assay: Growth inhibition of human UACC-257 cells assessed as cell growth at 100 uM incubated for 48 hrs by sulforhodamine B assay relative to control; conditions: read-out: Activity
OVCAR-8 = assay: Growth inhibition of human OVCAR-8 cells assessed as cell growth at 100 uM incubated for 48 hrs by sulforhodamine B assay relative to control; conditions: read-out: Activity
TK-10 = assay: Growth inhibition of human TK-10 cells assessed as cell growth at 100 uM incubated for 48 hrs by sulforhodamine B assay relative to control; conditions: read-out: Activity
MCF7 = assay: Growth inhibition of human MCF7 cells assessed as cell growth at 100 uM incubated for 48 hrs by sulforhodamine B assay relative to control; conditions: read-out: Activity
K562 = assay: Growth inhibition of human K562 cells incubated for 48 hrs by sulforhodamine B assay
How it was run: (§2)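 NCI60 panel at the NCI Developmental Therapeutics Program. Only compounds active in the 10 µM screen went to dose-response testing. GI50, the concentration giving 50% of maximal inhibition of proliferation, and TGI, the concentration giving total growth inhibition, were derived from the dose-response curves.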

HOP-62 = assay: Growth inhibition of human HOP-62 cells incubated for 48 hrs by sulforhodamine B assay; how it was run: as §2
NCI-H460 = assay: Growth inhibition of human NCI-H460 cells incubated for 48 hrs by sulforhodamine B assay; how it was run: as §2
HCT-15 [7] = assay: Growth inhibition of human HCT-15 cells incubated for 48 hrs by sulforhodamine B assay; how it was run: as §2
U-251 [8] = assay: Growth inhibition of human U-251 cells incubated for 48 hrs by sulforhodamine B assay
How it was run: (§3)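 NCI DTP 60-line human tumour panel. Dose-response curves were run only for ligands active in the initial 10 µM screen. GI50 (concentration giving 50% of maximal inhibition of proliferation) and TGI (concentration giving total growth inhibition) were derived from these curves.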

A498 = assay: Growth inhibition of human A498 cells incubated for 48 hrs by sulforhodamine B assay; conditions: for CC50: read-out: LC50 (the source's name); how it was run: as §1
RXF 393 = assay: Growth inhibition of human RXF 393 cells incubated for 48 hrs by sulforhodamine B assay; conditions: for CC50: read-out: LC50 (the source's name); how it was run: as §3
Hs-578T [9] = assay: Growth inhibition of human Hs-578T cells incubated for 48 hrs by sulforhodamine B assay; conditions: for CC50: read-out: LC50 (the source's name); how it was run: as §2
BT-549 = assay: Growth inhibition of human BT-549 cells incubated for 48 hrs by sulforhodamine B assay; conditions: for CC50: read-out: LC50 (the source's name); how it was run: as §1

Nc1c(C(=O)Nc2ccccc2)sc2nc3c(cc12)CN(Cc1ccccc1)CC3
growth at 0.01 µM (RPMI-8226): 97% | growth at 0.01 µM (A549): 98% | growth at 0.01 µM (SF-268): 91% | growth at 0.01 µM (Malme-3M): 87% | growth at 0.01 µM (M14): 98% | growth at 0.01 µM (IGROV-1): 95% | growth at 0.01 µM (SK-OV-3): 97% | growth at 0.01 µM (MDA-MB-468): 96% | growth at 0.1 µM (HCT-15 [1]): 97% | growth at 0.1 µM (HT-29): 101% | growth at 0.1 µM (MDA-MB-435): 85% | growth at 0.1 µM (UACC-257 [2]): 95% | growth at 0.1 µM (OVCAR-4): 91% | growth at 1 µM (NCI-H522): 91% | growth at 1 µM (COLO 205): 93% | growth at 1 µM (HCT-15 [3]): 94% | growth at 1 µM (KM12): 88% | growth at 1 µM (SW-620): 86% | growth at 1 µM (Hs-578T [4]): 78% | growth at 100 µM (NCI-H23): 24% | growth at 100 µM (SNB-75): -49% | growth at 100 µM (U-251 [5]): 12% | growth at 100 µM (UACC-257 [6]): 44% | growth at 100 µM (OVCAR-8): 18% | growth at 100 µM (TK-10): -7% | growth at 100 µM (MCF7): 14% | GI50 (K562): 9.1 µM | LC50 (concentration killing 50% of cells) (K562): > 100 µM | TGI (K562): > 100 µM | GI50 (HOP-62): 4.11 µM | LC50 (HOP-62): > 100 µM | TGI (HOP-62): 33.3 µM | GI50 (NCI-H460): 7.51 µM | LC50 (NCI-H460): > 100 µM | TGI (NCI-H460): > 100 µM | GI50 (HCT-15 [7]): 24.7 µM | LC50 (HCT-15 [7]): > 100 µM | TGI (HCT-15 [7]): > 100 µM | GI50 (U-251 [8]): 13.9 µM | LC50 (concentration killing 50% of cells) (U-251 [8]): > 100 µM | TGI (U-251 [8]): > 100 µM | GI50 (A498): 1.78 µM | CC50 (A498): > 100 µM | GI50 (RXF 393): 3.15 µM | TGI (RXF 393): 54.2 µM | CC50 (RXF 393): > 100 µM | GI50 (Hs-578T [9]): 2.07 µM | TGI (Hs-578T [9]): 7.55 µM | CC50 (Hs-578T [9]): > 100 µM | GI50 (BT-549): 16.8 µM | TGI (BT-549): 92.3 µM | CC50 (BT-549): > 100 µM

Cc1cc(C)c(NC(=O)c2sc3nc4c(cc3c2N)CN(Cc2ccccc2)CC4)c(C)c1
growth at 0.01 µM (RPMI-8226): 101% | growth at 0.01 µM (A549): 96% | growth at 0.01 µM (SF-268): 98% | growth at 0.01 µM (Malme-3M): 106% | growth at 0.01 µM (M14): 91% | growth at 0.01 µM (IGROV-1): 101% | growth at 0.01 µM (SK-OV-3): 92% | growth at 0.01 µM (MDA-MB-468): 99% | growth at 0.1 µM (HCT-15 [1]): 93% | growth at 0.1 µM (HT-29): 100% | growth at 0.1 µM (MDA-MB-435): 96% | growth at 0.1 µM (UACC-257 [2]): 93% | growth at 0.1 µM (OVCAR-4): 94% | growth at 1 µM (NCI-H522): 66% | growth at 1 µM (COLO 205): 95% | growth at 1 µM (HCT-15 [3]): 68% | growth at 1 µM (KM12): 87% | growth at 1 µM (SW-620): 76% | growth at 1 µM (Hs-578T [4]): 76% | growth at 100 µM (NCI-H23): 13% | growth at 100 µM (SNB-75): -9% | growth at 100 µM (U-251 [5]): -43% | growth at 100 µM (UACC-257 [6]): 17% | growth at 100 µM (OVCAR-8): 14% | growth at 100 µM (TK-10): 5% | growth at 100 µM (MCF7): -8% | GI50 (K562): 0.903 µM | LC50 (concentration killing 50% of cells) (K562): > 100 µM | TGI (K562): > 100 µM | GI50 (HOP-62): 7.73 µM | LC50 (HOP-62): > 100 µM | TGI (HOP-62): > 100 µM | GI50 (NCI-H460): 3.29 µM | LC50 (NCI-H460): > 100 µM | TGI (NCI-H460): 16.3 µM | GI50 (HCT-15 [7]): 2.12 µM | LC50 (HCT-15 [7]): > 100 µM | TGI (HCT-15 [7]): > 100 µM | GI50 (U-251 [8]): 4.35 µM | LC50 (concentration killing 50% of cells) (U-251 [8]): > 100 µM | TGI (U-251 [8]): 24.2 µM | GI50 (A498): 1.31 µM | TGI (A498): 7.71 µM | CC50 (A498): > 100 µM | GI50 (RXF 393): 2.45 µM | TGI (RXF 393): 18.5 µM | CC50 (RXF 393): > 100 µM | GI50 (Hs-578T [9]): 2.66 µM | TGI (Hs-578T [9]): 65.9 µM | CC50 (Hs-578T [9]): > 100 µM | GI50 (BT-549): 4.05 µM | TGI (BT-549): 57.6 µM | CC50 (BT-549): > 100 µM
